This note sets out measurements from ChEMBL document CHEMBL5113533 (J Med Chem, 2022).

The source made the active and inactive calls.

Test [1] addresses MAP kinase-activated protein kinase 2 (Homo sapiens) (UniProt P49137). In words: Inhibition of MK2 in Escherichia coli -stimulated human THP-1 cells assessed as reduction in p38alpha MAPK phosphorylation at 1 uM pretreated for 1 hr followed by Escherichia coli stimulation and measured up to 15 mins by western blot analysis. To be noted: time 1.15 hrs. The class given is cell-based.

The subject of test [2] is THP-1. In words: Antiinflammatory activity against Escherichia coli induced human THP-1 cells assessed as reduction in proinflammatory phenotype at 1 uM for 1 hr followed by Escherichia coli stimulation and measured upto 24 hrs by MALDI-TOF MS analysis. The class given is functional, cell-based. A digest of the protocol:
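THP-1 cells pre-treated with compound for 1 h, then infected with live E. coli (MOI 2), spun 500g 5 min, left 15 or 30 min for uptake, then 100 μg/mL gentamicin for 1 h and 20 μg/mL gentamicin thereafter, up to 24 h. Pellets frozen on dry ice, thawed, washed in 100 mM Tris–HCl pH 7.5 at 4 °C, and read by MALDI-TOF MS as the normalized m/z 4964/4632 ratio.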

Test [3] concerns THP-1. In words: Antiinflammatory activity against LPS-stimulated human THP-1 cells assessed reduction in IL-1beta level pretreated at 5 uM for 1 hr followed by LPS stimulation and measured upto 24 hrs by ELISA analysis. The class given is functional, cell-based. A digest of the protocol:
(§1)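 THP-1 cells pre-treated with compound for 1 h (5 μM or 1 μM, depending on the compound), then stimulated with 100 ng/mL LPS. Culture supernatant was taken at 24 h, and TNF-α, IL-6 or IL-1β was measured by sandwich ELISA at 450 nm with 540 nm correction; four biological replicates.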
On the technique in general: In an ELISA, binding on a coated surface is turned into a signal by an enzyme label.

For test [4], the system named is THP-1. In words: Antiinflammatory activity against LPS-stimulated human THP-1 cells assessed reduction in TNFalpha level pretreated at 5 uM for 1 hr followed by LPS stimulation and measured upto 24 hrs by ELISA analysis. It counts as functional, cell-based. A digest of the protocol:
as §1

The subject of test [5] is THP-1. The test is described as follows: Antiinflammatory activity against LPS-stimulated human THP-1 cells assessed as blockage of inflammatory phenotype by measuring m/z ratio at 5 uM pretreated for 1 hr followed by LPS stimulation and measured upto 24 hrs. It counts as functional, cell-based. In outline: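 THP-1 cells at 1 million/mL, pre-treated with compound at 5 μM for 1 h in technical triplicate, then 100 ng/mL LPS for 24 h. Pellets frozen on dry ice, thawed, washed in 100 mM Tris–HCl pH 7.5 at 4 °C. MALDI-TOF MS read-out is the normalized m/z 4964/4632 ratio, with a 40% cutoff used for hit calling; three biological replicates.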

In test [6] the test system is THP-1. The test is described as follows: Antiinflammatory activity against LPS-stimulated human THP-1 cells assessed reduction in IL-6 level pretreated at 5 uM for 1 hr followed by LPS stimulation and measured upto 24 hrs by ELISA analysis. It counts as functional, cell-based. A digest of the protocol:
as §1

Test [7] deals with Mitogen-activated protein kinase 14 (Homo sapiens) (UniProt Q16539). The test is described as follows: Binding affinity to P38alpha (unknown origin) measured at 0.05 to 333.33 nM after 600 secs by SPR analysis. Conditions: dose 0.05-333.33 nM, time 600.0 sec. In outline: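 Biotinylated avidin-p38α was captured on a streptavidin chip from 50 μg/mL, reaching about 7719 RU. A 10-point series (0.05–333.33 nM) ran multicycle at 2 °C against a control surface: 90 s injection at 30 μL/min, then 600 s dissociation.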
Background: Surface plasmon resonance follows binding to a sensor surface in real time, without labels.

Sequence of Mitogen-activated protein kinase 14 (Homo sapiens) (Q16539 whole entry): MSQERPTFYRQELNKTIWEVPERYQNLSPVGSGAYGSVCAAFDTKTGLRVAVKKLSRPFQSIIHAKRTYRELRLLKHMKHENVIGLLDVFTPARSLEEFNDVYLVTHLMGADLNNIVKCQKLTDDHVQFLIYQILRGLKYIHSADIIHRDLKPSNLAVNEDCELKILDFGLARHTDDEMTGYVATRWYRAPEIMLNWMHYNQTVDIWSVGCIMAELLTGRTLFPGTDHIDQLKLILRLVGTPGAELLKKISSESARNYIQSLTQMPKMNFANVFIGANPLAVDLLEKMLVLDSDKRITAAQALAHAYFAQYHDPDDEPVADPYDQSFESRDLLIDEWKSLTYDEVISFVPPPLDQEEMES
Sequence of MAP kinase-activated protein kinase 2 (Homo sapiens) (P49137 whole entry, looked up): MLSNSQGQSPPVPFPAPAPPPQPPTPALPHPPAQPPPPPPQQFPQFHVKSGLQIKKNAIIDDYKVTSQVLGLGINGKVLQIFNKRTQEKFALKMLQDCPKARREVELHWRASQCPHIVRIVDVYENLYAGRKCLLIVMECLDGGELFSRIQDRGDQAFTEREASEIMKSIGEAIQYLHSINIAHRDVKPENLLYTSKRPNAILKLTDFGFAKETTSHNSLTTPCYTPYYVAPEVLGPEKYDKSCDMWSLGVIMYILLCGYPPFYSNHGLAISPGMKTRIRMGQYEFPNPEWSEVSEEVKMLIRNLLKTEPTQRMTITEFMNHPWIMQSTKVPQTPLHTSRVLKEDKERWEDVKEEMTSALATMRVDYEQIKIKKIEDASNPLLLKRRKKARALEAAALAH

As for `Cc1c(F)cc(C(=O)NC2CC2)cc1-c1ccc(C(=O)NCC(C)(C)C)cn1`, in test [1], the inhibition result is “Active”. Also, the outcome in the test on THP-1 [2] was Active.
Take `CC[C@@H]1C(=O)N(C)c2cnc(Nc3ccc(C(=O)NC4CCN(C)CC4)cc3OC)nc2N1C1CCCC1`: the result with THP-1 [3], in the test on THP-1 [4], in the test with THP-1 [5] and with THP-1 [6] was Active.
Regarding `Cc1ccc(C(=O)Nc2ccc(CN3CCN(C)CC3)c(C(F)(F)F)c2)cc1C#Cc1cnc2cccnn12`, in test [7], the result was Active.
